Measured values: ChEMBL document CHEMBL1122142, “Synthesis and antiinflammatory activity of hexahydrothiopyrano[4,3-c]pyrazoles and related analogues” (J Med Chem, 1982)

Columns and labels:
Mus musculus [1] = test: Inhibition of Mouse active Arthus (MAA) reaction activity was determined for an ip dose of 150 mg/kg in mouse; 21-30%; format: functional; settings: route intraperitoneal
Mus musculus [2] = test: Inhibition of Mouse active Arthus (MAA) reaction activity was determined for peroral dose of 150 mg/kg in mouse; 21-30%; format: functional; settings: route oral
Cavia porcellus [3] = test: The compound was evaluated for the delayed hypersensitivity skin reaction (DHSR) activity after subcutaneous administration; 14/36
Mus musculus [4] = test: Mouse active Arthus (MAA) reaction activity was determined for an ip dose of 150 mg/kg in mouse; 31-40%; format: functional; settings: route intraperitoneal
Cavia porcellus [5] = test: The compound was evaluated for the delayed hypersensitivity skin reaction (DHSR) activity after subcutaneous administration; 8/19
Cavia porcellus [6] = test: Tested in delayed hypersensitivity skin reaction (DHSR) after subcutaneous administration, activity reported as percent inhibition of erythema/induration of lesion; 15/7; format: functional
Mus musculus [7] = test: The compound was evaluated for the mouse active Arthus (MAA) reaction activity for peroral screening dose of 150 mg/kg in mouse; format: functional; settings: route oral
Cavia porcellus [8] = test: Tested in delayed hypersensitivity skin reaction (DHSR) after subcutaneous administration, activity reported as percent inhibition of erythema/induration of lesion; 21/6; format: functional
Mus musculus [9] = test: Inhibition of Mouse Active Arthus reaction following 150 mg/Kg i.p.; 41-60% inhibition.; format: functional; settings: for inhibition in vivo at 150 mg/kg: Mus musculus, ip
Cavia porcellus [10] = test: Tested in delayed hypersensitivity skin reaction (DHSR) after subcutaneous administration, activity reported as percent inhibition of erythema/induration of lesion; 14/25; format: functional
Mus musculus [11] = test: The compound was evaluated for the mouse active Arthus (MAA) reaction activity for an ip screening dose of 75 mg/kg; 21-30%; format: functional; settings: route intraperitoneal
How it was run: (§1)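 CD-1 mice were sensitized ip with a 1:1 Freund's complete adjuvant emulsion containing BSA in saline, 5 weeks before challenge. Compound was suspended in 1% Na CMC in pyrogen-free saline and given as one ip or oral dose 1 h before skin challenge with BSA. Screening doses were 150 mg/kg ip and 300 mg/kg po, with some at 75 or 50 mg/kg ip. Lesions were excised 3.5 h after challenge and weighed against controls.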

Cavia porcellus [12] = test: Tested in delayed hypersensitivity skin reaction (DHSR) after subcutaneous administration, activity reported as percent inhibition of erythema/induration of lesion; 14/34; format: functional
Mus musculus [13] = test: The compound was evaluated for the mouse active Arthus (MAA) reaction activity expressed as inhibitory dose after ip administration; format: functional; settings: read-out: ID50 (the source's name); how it was run: as §1
Mus musculus [14] = test: The compound was evaluated for the mouse active Arthus (MAA) reaction activity for an ip dose of 150 mg/kg in mouse; format: functional; settings: route intraperitoneal; how it was run: as §1
Cavia porcellus [15] = test: Tested in delayed hypersensitivity skin reaction (DHSR) after subcutaneous administration, activity reported as percent inhibition of erythema/induration of lesion; 5/2; format: functional
How it was run: (§2)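 Male Hartley guinea pigs were sensitized with Mycobacterium tuberculosis in Freund's incomplete adjuvant, injected into each hind footpad and subcutaneously at the neck. After 3 weeks, 1.2 μg PPD was given intradermally. Compound in sesame oil was given sc, 3 animals per group, 30 min before and 5 h after PPD; screening dose 50 mg/kg.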

Cavia porcellus [16] = test: Tested in delayed hypersensitivity skin reaction (DHSR) after subcutaneous administration, activity reported as percent inhibition of erythema/induration of lesion; 9/30; format: functional; how it was run: as §2
Cavia porcellus [17] = test: Tested in delayed hypersensitivity skin reaction (DHSR) after subcutaneous administration, activity reported as percent inhibition of erythema/induration of lesion; 7/17; format: functional; how it was run: as §2
Cavia porcellus [18] = test: Tested in delayed hypersensitivity skin reaction (DHSR) after subcutaneous administration, activity reported as percent inhibition of erythema/induration of lesion; 6/12; format: functional; how it was run: as §2
Cavia porcellus [19] = test: Tested in delayed hypersensitivity skin reaction (DHSR) after subcutaneous administration, activity reported as percent inhibition of erythema/induration of lesion; 3/4; format: functional; how it was run: as §2
Cavia porcellus [20] = test: Tested in delayed hypersensitivity skin reaction (DHSR) after subcutaneous administration, activity reported as percent inhibition of erythema/induration of lesion; 22/51; format: functional
Cavia porcellus [21] = test: Tested in delayed hypersensitivity skin reaction (DHSR) after subcutaneous administration, activity reported as percent inhibition of erythema/induration of lesion; 13/52; format: functional
[22] = Acute toxicity as LD50 value was determined in mice administered intraperitoneally; format: organism-based; settings: mouse, in vivo, ip
[23] = Acute toxicity as LD50 value was determined in mice administered orally; format: organism-based; settings: mouse, in vivo, po
Mus musculus [24] = test: The compound was evaluated for the mouse active Arthus (MAA) reaction activity expressed as inhibitory dose after oral administration; format: functional; settings: read-out: ID50 (the source's name); how it was run: as §1
Rattus norvegicus [25] = test: Carrageenan-induced edema was determined after intraperitoneal administration; format: functional; settings: ip, read-out: ID50 (the source's name)
How it was run: (§3)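 Adult male Sprague-Dawley (CD) rats, 160–200 g. Single dose in 1% CMC given 2 h before footpad injection of 0.05 mL 1% carrageenin in pyrogen-free saline. Paws removed and weighed at 3 h, with the contralateral paw as control. ID50 is the dose giving 50% edema inhibition.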

Rattus norvegicus [26] = test: Carrageenan-induced edema was determined after oral administration; format: functional; settings: read-out: ID50 (the source's name); how it was run: as §3
Rattus norvegicus [27] = test: Adjuvant-induced arthritis was determined for a dose of 150 mg/kg administered intraperitoneally; 16/72; format: functional; settings: ip, route intraperitoneal
How it was run: (§4)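 Male Lewis rats; day 0, 0.50 mg desiccated Mycobacterium butyricum in 0.10 mL light mineral oil into left plantar paw. Compound dissolved or suspended in 1% CMC, dosed daily for 21 days starting the day before adjuvant. On day 21, injected and noninjected hind paws weighed. Values are percent inhibition, local (injected paw)/systemic (noninjected paw).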

Rattus norvegicus [28] = test: Adjuvant-induced arthritis was determined for a dose of 150 mg/kg administered orally; 17/0; format: functional; settings: po; how it was run: as §4
Rattus norvegicus [29] = test: Adjuvant-induced arthritis was determined for a dose of 75 mg/kg intraperitoneal administration; 28/78; format: functional; settings: ip; how it was run: as §4
Rattus norvegicus [30] = test: Adjuvant-induced arthritis was determined for a dose of 75 mg/kg oral administration; 1/0; format: functional; how it was run: as §4
[31] = Therapeutic ratio was determined for intraperitoneal administration; format: ADME; settings: ip; read-out: TR
[32] = Therapeutic ratio was determined for peroral administration; settings: po; read-out: TR
Mus musculus [33] = test: Mouse active Arthus (MAA) reaction was determined value for oral administration
Cavia porcellus [34] = test: Tested in delayed hypersensitivity skin reaction (DHSR) after subcutaneous administration, activity reported as percent inhibition of erythema/induration of lesion; 19/23; format: functional
Mus musculus [35] = test: The compound was evaluated for the mouse active Arthus (MAA) reaction activity for an ip screening dose of 75 mg/kg in mouse; format: functional; settings: route intraperitoneal; how it was run: as §1

`CCCN1N=C2/C(=C/c3ccc(Cl)cc3)CSCC2C1c1ccc(Cl)cc1` (stereo not drawn) showed an inhibition in vivo at 150 mg/kg (Mus musculus [1]) of 21%, an inhibition in vivo at 150 mg/kg (Mus musculus [2]) of 21% and an Activity (Cavia porcellus [3]) of 14.
Work on `CCCN1N=C2/C(=C/c3ccccc3C)CSCC2C1c1ccccc1C` (stereo not drawn) yielded an inhibition in vivo at 150 mg/kg (Mus musculus [4]) of 31% and an Activity (Cavia porcellus [5]) of 8.
With `Cc1ccc(/C=C2\CS(=O)(=O)CC3C2=NN(CC2CC2)C3c2ccc(C)cc2)cc1` (stereo not drawn) the Activity (Cavia porcellus [6]) was 15 and the inhibition in vivo at 150 mg/kg (Mus musculus [7]) was less than 20%.
Work on `CN1CCN(CCCN2N=C3/C(=C/c4ccccc4)CSCC3C2c2ccccc2)CC1.O=C(O)/C=C\C(=O)O` (stereo not drawn) yielded an Inhibition (Cavia porcellus [8]) of 21% and an Inhibition (Mus musculus [9]) of 41%.
`CCCn1nc(-c2ccc(C)cc2)c2c1/C(=C/c1ccc(C)cc1)CS(=O)(=O)C2` showed an Activity (Cavia porcellus [10]) of 14 and an inhibition in vivo at 75 mg/kg (Mus musculus [11]) of 21%.
With `COc1ccc(/C=C2\CSCC3C2=NN(CCCN2CCN(C)CC2)C3c2ccc(OC)cc2)cc1.O=C(O)/C=C\C(=O)O` (stereo not drawn) the Activity (Cavia porcellus [12]) was 14, the ED50 (Mus musculus [13]) was 60 mg/kg and the inhibition in vivo at 150 mg/kg (Mus musculus [14]) was greater than 60%.
`CC(C)n1nc(-c2cccc(C(F)(F)F)c2)c2c1/C(=C/c1cccc(C(F)(F)F)c1)CS(=O)(=O)C2` showed an Activity (Cavia porcellus [15]) of 5 and an inhibition in vivo at 150 mg/kg (Mus musculus [1]) of 21%.
In the case of `CCCN1N=C2/C(=C/c3ccccc3)COCC2C1c1ccccc1` (stereo not drawn), the Activity (Cavia porcellus [16]) is reported as 9 and the inhibition in vivo at 150 mg/kg (Mus musculus [1]) is reported as 21%.
`CCCN1N=C2/C(=C/c3ccccc3C)CS(=O)(=O)CC2C1c1ccccc1C` (stereo not drawn) showed an Activity (Cavia porcellus [17]) of 7 and an inhibition in vivo at 150 mg/kg (Mus musculus [1]) of 21%.
In the case of `CCCCN1N=C2/C(=C/c3cccnc3)CSCC2C1c1cccnc1` (stereo not drawn), the Activity (Cavia porcellus [18]) is reported as 6 and the inhibition in vivo at 150 mg/kg (Mus musculus [14]) is reported as less than 20%.
With `O=S1(=O)C/C(=C\c2ccccc2)C2=NNC(c3ccccc3)C2C1` (stereo not drawn) the Activity (Cavia porcellus [19]) was 3 and the inhibition in vivo at 150 mg/kg (Mus musculus [9]) was 41%.
`CN1CCN(CCCN2N=C3/C(=C/c4ccccc4)COCC3C2c2ccccc2)CC1` (stereo not drawn) showed an Activity (Cavia porcellus [20]) of 22.
`CCCN1N=C2/C(=C/c3ccc(C)cc3)CS(=O)(=O)CC2C1c1ccc(C)cc1` (stereo not drawn) showed an Activity (Cavia porcellus [21]) of 13, an LD50 [22] of 3400 mg/kg and an LD50 [23] greater than 4000 mg/kg. The ED50 (Mus musculus [13]) was 140 mg/kg, the ED50 (Mus musculus [24]) was greater than 600 mg/kg and the inhibition in vivo at 150 mg/kg (Mus musculus [9]) was 41%. It also gave an ED50 (Rattus norvegicus [25]) of 84 mg/kg, an ED50 (Rattus norvegicus [26]) of 250 mg/kg and an inhibition in vivo at 150 mg/kg (Rattus norvegicus [27]) of 16%. It also gave an inhibition in vivo at 150 mg/kg (Rattus norvegicus [28]) of 17%, an inhibition in vivo at 75 mg/kg (Rattus norvegicus [29]) of 28% and an inhibition in vivo at 75 mg/kg (Rattus norvegicus [30]) of 1%. For the same compound, the selectivity ratio [31] was 24.
`CC(C)Cc1ccc(C(C)C(=O)O)cc1` (stereo not drawn) [IBUPROFEN] showed a selectivity ratio [32] of 3.4 and an ID50 (Mus musculus [33]) of 494 mg/kg.
`Cc1ccc(/C=C2\CS(=O)(=O)Cc3c(-c4ccc(C)cc4)nn(CC(F)(F)F)c32)cc1` gave an Activity (Cavia porcellus [34]) of 19, an inhibition in vivo at 75 mg/kg (Mus musculus [35]) greater than 60% and an inhibition in vivo at 150 mg/kg (Mus musculus [7]) of less than 20%.
